Results reported in ChEMBL document CHEMBL1135836, “Cyclodextrin-derived host molecules as reversal agents for the neuromuscular blocker rocuronium bromide: synthesis and structure-activity relationships” (J Med Chem, 2002).

Key:
Type in all cases: functional
Cavia porcellus [1] = experiment: In vivo reversal activity versus ~90% block by rocuronium in guinea pig
How it was run: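 Male Dunkin-Hartley guinea pigs (600-900 g), anaesthetized ip with pentobarbitone 10 mg/kg plus urethane 1000 mg/kg, tracheotomized and ventilated. Continuous iv rocuronium infusion (~10 nmol kg-1 min-1) was raised to a steady 85-90% block. Increasing iv doses of agent were given cumulatively. ED50 = 50% recovery versus preblock twitch, by regression. Mean ± SEM of at least two experiments, or one.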

Cavia porcellus [2] = experiment: In vivo reversal activity versus ~90% block by rocuronium in guinea pig, expressed as % of maximum reversal at 7.3 umol/kg conc.
How it was run: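 Male Dunkin-Hartley guinea pigs (600-900 g) anaesthetized ip with pentobarbitone 10 mg/kg plus urethane 1000 mg/kg, tracheotomized and artificially ventilated. Continuous iv rocuronium bromide infusion (~10 nmol kg-1 min-1) raised until steady-state twitch block of 85-90%. Increasing single iv doses of reversal agent given by a separate catheter. Max reversal is peak twitch recovery versus preblock height at highest dose tested; means ± SEM, n ≥ 2 or single experiment.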

Mus musculus [3] = species on record: Mus musculus; experiment: In vitro reversal activity versus ~90% block by rocuronium in isolated mouse hemidiaphragm, expressed as % of maximum reversal at 14.4 uM conc.
Mus musculus [4] = species on record: Mus musculus; experiment: In vitro reversal activity versus ~90% block by rocuronium in isolated mouse hemidiaphragm, expressed as effective conc.

EC50 (Mus musculus [4]): 6.4 µM
SMILES: CNC(=O)CSCC1O[C@@H]2O[C@@H]3C(CSCC(=O)NC)O[C@H](O[C@@H]4C(CSCC(=O)NC)O[C@H](O[C@@H]5C(CSCC(=O)NC)O[C@H](O[C@@H]6C(CSCC(=O)NC)O[C@H](O[C@@H]7C(CSCC(=O)NC)O[C@H](O[C@@H]8C(CSCC(=O)NC)O[C@H](O[C@@H]9C(CSCC(=O)NC)O[C@H](O[C@H]1C(O)C2O)C(O)C9O)C(O)C8O)C(O)C7O)C(O)C6O)C(O)C5O)C(O)C4O)C(O)C3O (some centres undefined)
ED50 (Cavia porcellus [1]): 1.54 µmol/kg
Max reversal (Cavia porcellus [2]): 102.2%
Max reversal (Mus musculus [3]): 79.6%
